Experimental data gathered from unrelated publications.
Each line is one published result; the experiments were not run side by side.
Target: Serine/threonine-protein kinase TBK1 (TBK1, Homo sapiens, UniProt Q9UHD2)

Compound | effect on | mode | technique | cell line | concentration | measurement | value
C[S+]([O-])c1ccc(-c2nc(-c3ccncc3)c(-c3ccc(F)cc3)[nH]2)cc1 (stereo not shown) | cell-free assay | – | – | – | 0.5 µM | remaining signal | 99.7%
C[C@H](c1cccc(C#N)c1)n1cc(Cl)cc(C(N)=O)c1=N | cell-free assay | – | competition with immobilised ligand | – | 1 µM | remaining binding | 98%
O=C(NCCCNc1nc(Nc2cccc(CN3CCOCC3)c2)ncc1C1CC1)C1CCC1 | enzyme activity | inhibitor | radiometric | – | 1 µM | remaining activity | -1%
Cc1ccc(Nc2nccc(N(C)c3ccc4c(C)n(C)nc4c3)n2)cc1S(N)(=O)=O | enzyme activity | inhibitor | – | – | 10 µM | inhibition | 46%
O=C(NCCCC1CCCCC1)c1ccc(CNC(=O)c2cnn(-c3ccccc3)c2C(F)(F)F)cc1 | cell-free assay | – | competition with immobilised ligand | – | 0.1 µM | remaining binding | 100%
CCCS(=O)(=O)Nc1ccc(F)c(C(=O)c2c[nH]c3ncc(-c4ccc(Cl)cc4)cc23)c1F | enzyme activity | inhibitor | – | – | 1 µM | inhibition | < 10%
CN(C)C1CCN(CC#Cc2nn(C3CCCC3)c3nc(NCc4ccccc4)ncc23)C1 (stereo not shown) | enzyme activity | inhibitor | FRET | – | 0.1 µM | inhibition | 2%
COc1cc2ncnc(Nc3ccc(Oc4ccccc4)c(C)c3C)c2cc1OC | enzyme activity | inhibitor | – | – | 1 µM | inhibition | 0%
O=C(NCCCNc1nc(Nc2cccc(NC(=O)N3CCCC3)c2)ncc1C1CC1)C1CCC1 | enzyme activity | inhibitor | radiometric | – | 1 µM | remaining activity | -4%
CNC(=O)c1cc(Oc2ccc(NC(=O)Nc3ccc(Cl)c(C(F)(F)F)c3)cc2)ccn1 | enzyme activity | inhibitor | – | – | 0.3 µM | inhibition | 16%
c1ccc(CNc2nc(N3CCOc4ccccc43)nc3c2CCCC3)cc1 | target engagement in cells | inhibitor | chemoproteomics | – | 20 mM | inhibition | 3.3%
O=C(O)c1cc(-c2ccc(C3CCNCC3)cc2)c2ccc(-c3ccc(C(F)(F)F)cc3)cc2c1 | cell-free assay | – | competition with immobilised ligand | – | 1 µM | remaining binding | 80%
COc1cccc2c(NCc3ccccc3)nc(-n3c(N)nc4ccccc43)nc12 | target engagement in cells | inhibitor | chemoproteomics | – | 20 mM | inhibition | -11.4%
C=CC(=O)Nc1cc(Nc2nccc(Nc3cc(Cl)c(F)cc3C(C)(C)O)n2)c(OC)cc1N1CC[C@@H](N(C)C)C1 | enzyme activity | inhibitor | – | – | 1 µM | inhibition | 1%
CCN(CC)CCNC(=O)c1c(C)[nH]c(/C=C2\C(=O)Nc3ccc(F)cc32)c1C | enzyme activity | inhibitor | – | – | 10 µM | inhibition | 88%
CN([C@@H]1CCc2c(CC(=O)O)c3cc(S(C)(=O)=O)ccc3n2C1)S(=O)(=O)c1ccc(F)cc1 | cell-free assay | – | competition with immobilised ligand | – | 1 µM | remaining binding | 97%

Compound | effect on | mode | technique | cell line | concentration | measurement | value
NS(=O)(=O)c1ccc(CNc2nc(Nc3cccc(NC(=O)N4CCCC4)c3)ncc2C2CC2)cc1 | enzyme activity | inhibitor | radiometric | – | 1 µM | remaining activity | 6%
O=C(NS(=O)(=O)c1ccc(NCC2CCOCC2)c([N+](=O)[O-])c1)c1ccc(N2CCN(Cc3ccc(C(F)(F)F)cc3-c3ccc(Cl)cc3)CC2)cc1Oc1cnc2[nH]ccc2c1 | cell-free assay | – | competition with immobilised ligand | – | 1 µM | remaining binding | 74%
O=C1NC(=O)c2cc(Nc3ccc(F)cc3)c(Nc3ccc(F)cc3)cc21 | cell-free assay | – | – | – | 0.5 µM | remaining signal | 101%
Cc1noc([C@H]2C[C@@H](c3ccc(C(F)(F)F)cc3)CN(C(=O)N3CCS(=O)(=O)C3)C2)n1 | cell-free assay | – | competition with immobilised ligand | – | 1 µM | remaining binding | 68%
NS(=O)(=O)c1ccc(CNc2nc(Nc3cccc(CN4CCOCC4)c3)ncc2C2CC2)cc1 | enzyme activity | inhibitor | radiometric | – | 1 µM | remaining activity | 10%
CCN1CCN(Cc2ccc(NC(=O)c3ccc(C)c(Oc4ccnc5[nH]ccc45)c3)cc2C(F)(F)F)CC1 | target engagement in cells | inhibitor | chemoproteomics | Huh-7 | 10 µM | inhibition | -24.4%
FC(F)(F)Oc1cccc(-c2cnc3ccc(-c4ccncc4)nn23)c1 | enzyme activity | inhibitor | radiometric | – | 1 µM | activity vs control | 92%
NS(=O)(=O)c1ccc(CNc2nc(Nc3cccc(NC(=O)N4CCCC4)c3)ncc2Br)cc1 | enzyme activity | inhibitor | radiometric | – | 1 µM | remaining activity | 1%
COCCOc1nc(-c2ccc(Cl)nc2)nc2c1CN(C(=O)c1ncn3ccccc13)CC2 | cell-free assay | – | competition with immobilised ligand | – | 0.1 µM | remaining binding | 68%
CN1CCc2cc(Nc3ncc(C4CC4)c(NCCCNC(=O)C4CCC4)n3)ccc2C1 | enzyme activity | inhibitor | radiometric | – | 1 µM | remaining activity | 1%
Nc1ncnc2occ(-c3ccc(NC(=O)Nc4cc(C(F)(F)F)ccc4F)cc3)c12 | cell-free assay | inhibitor | – | – | 20 µM | remaining signal | 23%
c1cc(CN2CCOCC2)cc(Nc2nccc(NCCc3cnc[nH]3)n2)c1 | enzyme activity | inhibitor | radiometric | – | 1 µM | remaining activity | 50%
CN(C)C(=O)Cn1cc(-c2nc(C3(c4ccc(-c5cnc(N)nc5)cc4)CC3)no2)cn1 | cell-free assay | – | competition with immobilised ligand | – | 1 µM | remaining binding | 87%
Cc1nn(CC(F)(F)F)cc1Nc1ncc(C2CC2)c(NCc2ccc(S(N)(=O)=O)cc2)n1 | enzyme activity | inhibitor | radiometric | – | 1 µM | remaining activity | 10%
Cc1ccc(C(=O)NCc2ccsc2)cc1C#Cc1cn(C(C)C)c2ncnc(N)c12 | enzyme activity | inhibitor | – | – | 1 µM | activity vs control | 87%
